TAG inh: reduces triacylglycerol accumulation in H9c2 cells; Nile Red lipid (TAG) fluorescence; cells loaded with 200 µM oleic acid; inhibition, % at 12.5 µM; 230,000 compounds, 0.66% hits; AID 651582;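 active = pattern-corrected inhibition of lipid staining of at least 50% with the nuclear-stain viability signal not falling by more than 50%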
SMARCA2 act: SMARCA2 function activation, primary screen. activation, % at 9.1 µM. MG213 cells, MMTV-luciferase reporter, dexamethasone, overnight. AID 652017. 370,000 compounds, 1% hits; in the data active = activation above about 7.8%
AHR act: activators of human aryl hydrocarbon receptor; P35869; AHR-responsive luciferase reporter cells, luminescence; activation, % at 5 µM; 320,000 compounds, 2.5% hits; in the data active = activation above about 47%
Target sequence (P35869 whole entry, looked up): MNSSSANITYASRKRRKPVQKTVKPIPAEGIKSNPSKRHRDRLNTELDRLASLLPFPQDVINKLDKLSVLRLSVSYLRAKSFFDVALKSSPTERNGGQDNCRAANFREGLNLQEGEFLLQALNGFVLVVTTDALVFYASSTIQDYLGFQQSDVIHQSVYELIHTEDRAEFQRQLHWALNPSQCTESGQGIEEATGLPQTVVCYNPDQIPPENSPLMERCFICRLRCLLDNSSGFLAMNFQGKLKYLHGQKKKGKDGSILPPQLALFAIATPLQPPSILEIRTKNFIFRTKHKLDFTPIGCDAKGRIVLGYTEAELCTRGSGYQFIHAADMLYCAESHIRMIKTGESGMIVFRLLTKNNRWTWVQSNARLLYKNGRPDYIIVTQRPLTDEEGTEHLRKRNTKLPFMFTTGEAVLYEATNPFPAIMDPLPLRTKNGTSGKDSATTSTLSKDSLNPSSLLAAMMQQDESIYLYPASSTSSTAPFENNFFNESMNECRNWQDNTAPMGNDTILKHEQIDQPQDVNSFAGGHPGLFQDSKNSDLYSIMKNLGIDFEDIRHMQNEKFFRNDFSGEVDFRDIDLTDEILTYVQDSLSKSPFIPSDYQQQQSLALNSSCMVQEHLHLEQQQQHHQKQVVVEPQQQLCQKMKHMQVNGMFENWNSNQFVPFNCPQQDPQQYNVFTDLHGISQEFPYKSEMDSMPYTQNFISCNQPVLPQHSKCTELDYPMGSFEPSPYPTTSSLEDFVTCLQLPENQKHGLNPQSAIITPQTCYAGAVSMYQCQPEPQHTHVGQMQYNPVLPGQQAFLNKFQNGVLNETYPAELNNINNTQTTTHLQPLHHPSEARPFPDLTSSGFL
Efflux pump inh: inhibitors of Candida antifungal efflux pumps expressed in yeast. S. cerevisiae Candida pump triplex, Nile Red efflux. inhibition, % at 10 µM. AID 485275. 330,000 compounds, 0.44% hits;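 active = plate passing quality check with inhibition over a set limit, or well fluorescence over plate mean plus 4 SD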;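 note: Nile Red retained in pooled yeast measured as flow cytometry median fluorescence; higher means more Nile Red kept so more efflux inhibition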
TbMetRS inhib: blocks T. brucei methionyl-tRNA synthetase activity. purified T. brucei MetRS, ATP depletion, Kinase-Glo luminescence. inhibition, % at 11.9 µM. 360,000 compounds, 0.4% hits;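 active = inhibition above a per-plate cutoff of the control wells' mean inhibition plus 3 SD, cut at about 5.5% in these data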
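assay system = parasite MetRS enzyme | timing = 15 min preincubation, 2 h reaction, all 25 °C | evaluation = percent inhibition relative to median high and low control wells | medium = HEPES buffer containing pyrophosphatase, BSA, spermine, DTT | compound = single dose, 11.9 µM final nominal, 0.9% final DMSO | detection = Kinase-Glo luminescence, ATP depletion format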
TAG conf: confirmation of triacylglycerol accumulation inhibitors | H9c2 lipid accumulation, Nile Red fluorescence; cells loaded with 200 µM oleic acid | AID 651629 | 990 compounds, 71% hits | inhibition, % at 12.5 µM | shares compounds with TAG inh;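 active = mean inhibition across replicates of 40% or more; inactive = mean inhibition below 40%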
Of the large screens only hits and unclear results are named; the others gave an inactive call (follow-up assays come after a bar, where shown). An excerpt weighted towards active compounds, which were near 4.1% of everything screened.

Cc1ccc(/C=N/NC(=O)CCCOc2ccc(Cl)cc2Cl)cc1	none (no result: TAG inh)
CCC(C)(C)NC(=O)C(c1cccn1C)N(Cc1ccc(OC)cc1)C(=O)Cn1nnc2ccccc21 (stereo not drawn)	TAG inh 66.7 | TAG conf 50.2
CCOCCC(=O)Nc1ccc2c(c1)c(=O)n(C)n2C/C=C/c1ccccc1	TAG inh 53 (no result: AHR act, Efflux pump inh) | TAG conf 49
CCOC(=O)c1cc(-c2ccccc2)sc1NC(=S)Nc1cccc(C)n1	TAG inh 69 | TAG conf 56
Cc1noc(C)c1-c1ccc2ncnc(NCC3CCCCN3C)c2c1 (stereo not drawn)	TAG inh 62 | TAG conf 51
COc1ccc(CNc2ncnc3cc(Cl)ccc23)cc1	none
CCCCOc1ccc(C(=O)NC2CCCCN(Cc3cccc(Cl)c3)C2=O)cc1 (stereo not drawn)	none (no result: TAG inh, AHR act, Efflux pump inh, TbMetRS inhib)
CCOc1cc(CNc2ccc3c(c2)OCCO3)cc(Br)c1OCC	TAG inh 52.8 | TAG conf 53.4
CCCCOCCCNC(=O)C[C@H]1C[C@@]2(C(=O)OC)C(=C[C@H](C(C)C)O[C@@H]2C2CC2)N(Cc2ccc(Cl)cc2Cl)C1=O	none (no result: TAG inh, AHR act, Efflux pump inh, TbMetRS inhib)
CCCN1CC(=O)N2[C@H](C[C@@]3(n4ccc5ccccc54)c4ccccc4N(S(=O)(=O)c4ccccc4)[C@@H]23)C1=O	none (no result: TAG inh, AHR act, Efflux pump inh, TbMetRS inhib)
CCOc1ccc(C(=O)Nc2nnc(NC(=S)Nc3ccccc3)s2)cc1	TAG inh 50.7 | TAG conf 41.7
COCCCN1C(=O)[C@H](CC(=O)N2CCOCC2)[C@]2(C(=O)OC)CCCCC=C12	none (no result: TAG inh, AHR act, Efflux pump inh, TbMetRS inhib)
COc1ccc(O)c(/C=N/NC(=O)CCC(=O)Nc2cccc(C)c2)c1	none (no result: TAG inh)
Cc1cc(Cl)nc(-c2ccccc2)n1	none
CN1C(=O)c2cc(NS(C)(=O)=O)ccc2OC[C@H]2O[C@@H](CC(=O)NCc3ccc(-c4ccccc4)cc3)CC[C@@H]21	none (no result: TAG inh, AHR act, Efflux pump inh, TbMetRS inhib)
Fc1cccc(/C=N/Nc2cc(N3CCOCC3)ncn2)c1	TAG inh 60 | TAG conf inactive
CC(C)c1ccc2c(c1)C(c1ccc(N3CCOCC3)cc1)=NNC(c1cccs1)=N2	TAG inh 52 | TAG conf inactive
COc1ccc(Nc2c(-c3ccc(OC)cc3)nc3cnccn23)cc1	none
Cc1ccc(S(=O)(=O)NC2=C(N3CCN(c4ccccc4F)CC3)C(=O)c3ccccc3C2=O)cc1	TAG inh 68 | TAG conf 78
CC1(C)CC(=O)C2=C(C1)Oc1nc3ccccc3cc1C2C(C#N)C#N (stereo not drawn)	TAG inh 81 | TAG conf 60
CCOc1cc(N2CCOCC2)c(OCC)cc1NC(=O)CC12CC3CC(CC(C3)C1)C2	TAG inh 74 | TAG conf 47
COc1cc(NC(=O)c2ccccc2-c2ccccc2)cc(OC)c1OC	none (no result: TAG inh, SMARCA2 act, TbMetRS inhib)
NCCSc1c(-c2ccccc2)[nH]c2ccccc12	none
Cn1nc(-c2ccc(Cl)cc2)c2cc(C(=O)NC3CC3)sc21	TAG inh 76 | TAG conf 70
COc1ccc(CNC(=O)OCCN2CCN(S(=O)(=O)c3ccc(C)cc3)CCC2=O)cc1	TAG inh 72 | TAG conf inactive
CC(C)N(C(=O)[C@H]1C[C@H](CC(=O)NCc2cccc(C(F)(F)F)c2)C(=O)N2CCc3c([nH]c4ccc(Cl)cc34)[C@]12C)C(C)C	TAG inh 57 (no result: AHR act) | TAG conf 82
COc1ccc(C(=O)C2(C(=O)NC3CCCC3)CC(c3ccccc3C(F)(F)F)=NO2)cc1 (stereo not drawn)	none (no result: TAG inh, AHR act, Efflux pump inh, TbMetRS inhib)
COc1cccc(C2c3cc4c(cc3OC(NNC(N)=O)C2C)OCO4)c1O (stereo not drawn)	TAG inh 62 (no result: AHR act, Efflux pump inh) | TAG conf 52
Nc1c(C(=O)Nc2ccccc2)sc2nc3c(c(-c4ccco4)c12)CCC3	none
Cc1cccc2sc(NC(=O)C3CCCN(S(=O)(=O)c4cccc5nonc45)C3)nc12 (stereo not drawn)	TAG inh 54 | TAG conf 74
COC(=O)[C@]12C[C@H](CC(=O)NCCC(C)C)C(=O)N(CCc3ccc(OC)c(OC)c3)C1=C[C@H](COCc1ccccc1)O[C@@H]2C	none (no result: TAG inh, AHR act, Efflux pump inh, TbMetRS inhib)
COc1ccc(C(=O)CSc2nnc(-c3ccccc3)n2-c2ccc(Cl)cc2)cc1	none (no result: TAG inh, AHR act, Efflux pump inh, TbMetRS inhib)
C[C@H]1COc2cc(Br)ccc2S(=O)(=O)N1Cc1cn(CCC2OCCCO2)nn1	none (no result: TAG inh, AHR act, Efflux pump inh, TbMetRS inhib)
CCCCc1ccc(N=N/C(C(=O)Nc2cc(OC)c(NC(C)=O)cc2OC)=C(/C)O)cc1	TAG inh 55 | TAG conf 68
O=C(Nc1ccc(F)cc1)c1cc(Cl)sc1Cl	TAG inh 52 | TAG conf inactive
CN1CCN(C(=O)c2ccc(Cc3cn(C)c4ccccc34)nc2)CC1	TAG inh 53.7 (no result: AHR act, Efflux pump inh) | TAG conf inactive
CSc1nc(NCCN(C)C)c2sc3nc(-c4ccco4)c4c(c3c2n1)CCC4	TAG inh 51 (no result: AHR act, Efflux pump inh) | TAG conf inactive
CC(C)C[C@H]1COc2cccc(F)c2S(=O)(=O)N1Cc1cn(CCC2OCCCO2)nn1	none (no result: TAG inh, AHR act, Efflux pump inh, TbMetRS inhib)
COc1ccc2c3n(nc2c1)CCN=C3c1ccc(C)cc1	none
O=S(=O)(c1cccs1)N1CCC(c2cn3ccccc3n2)CC1	none (no result: TAG inh, AHR act, Efflux pump inh, TbMetRS inhib)
O=c1c2c3nc4ccccc4nc3n(/N=C/c3ccccn3)c2ncn1-c1ccccc1	TAG inh 72 | TAG conf 71
COc1ccc(-c2sc3cc4c(cc3c2C#Cc2ccc(N)cc2)OCO4)cc1	TAG inh 55 | TAG conf 58
COc1cc(C(CCN2CCCC(C)C2)c2c(OC)cc(OC)c3c(-c4ccccc4)cc(=O)oc23)cc(OC)c1OC (stereo not drawn)	TAG inh 74.4 (no result: SMARCA2 act, Efflux pump inh) | TAG conf 77.7
COc1cccc2c(C)cc(N3CCCCCC3)nc12	none (no result: TAG inh)
c1ccc(Cn2cc(CCOCc3ccccn3)c3ccccc32)cc1	none (no result: TAG inh, AHR act, Efflux pump inh, TbMetRS inhib)
O=C(C[C@H]1C[C@H](C(=O)N2CCOCC2)[C@@]2(CCC3CCCC3)c3[nH]c4cc(-c5ccco5)ccc4c3CCN2C1=O)NCCN1CCOCC1	none (no result: AHR act)
COc1ccc(C2=C(C=Nc3c(C)n(C)n(-c4ccccc4)c3=O)C(c3ccccc3C)c3ccccc3O2)cc1OC (stereo not drawn)	TAG inh 61 | TAG conf inactive
O=C(CSc1nc2ccccc2nc1N1CCCCC1)N1CCN(C(c2ccccc2)c2ccc(Cl)cc2)CC1 (stereo not drawn)	none (no result: TAG inh, AHR act, Efflux pump inh, TbMetRS inhib)
COc1cc(C#Cc2c(-c3cncn3C)n(C)c3ccc(-c4cnc(N5CCOCC5)nc4)cc23)cc(OC)c1	TAG inh 73 | TAG conf 65
CCCCCc1cc(=O)oc2c(C(CCN3CCCC3)c3cc(OC)c(OC)c(OC)c3)c(OC)cc(OC)c12 (stereo not drawn)	TAG inh 94.4 | TAG conf 76.7
NC1=NC2(CCCCC2)N=C(Nc2ccc(F)cc2F)N1	none (no result: TAG inh)
O=C(CSc1nnc(-c2cnccn2)n1-c1ccccc1)c1ccc(F)cc1	none (no result: TAG inh, AHR act, Efflux pump inh, TbMetRS inhib)
Cc1cc(C(F)(F)F)n2nc(-c3cccs3)cc2n1	none
COc1ccc(NC(=O)c2oc3ccccc3c2NC(=O)c2ccco2)c(OC)c1	none (no result: TAG inh)
COc1ccc(C2NCCc3c2[nH]c2ccccc32)cc1CSc1nc2ccccc2s1 (stereo not drawn)	TAG inh 56.9 | TAG conf 51.0

From PubChem BioAssay
